Screening results (PubChem)
An excerpt weighted towards active compounds, which were near 2.1% of everything screened.
UCH37 DUB inh = inhibitors of human deubiquitinating enzyme UCH37; AID 588478; inhibition, % (no concentration beside the values); Q9Y5K5; 330,000 tested, 0.33% active; purified proteasome/UCH37, Ub-AMC cleavage fluorescence;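 active = mean inhibition over replicate wells above about 20%, limit read from the data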
Target sequence (Q9Y5K5 whole entry, looked up): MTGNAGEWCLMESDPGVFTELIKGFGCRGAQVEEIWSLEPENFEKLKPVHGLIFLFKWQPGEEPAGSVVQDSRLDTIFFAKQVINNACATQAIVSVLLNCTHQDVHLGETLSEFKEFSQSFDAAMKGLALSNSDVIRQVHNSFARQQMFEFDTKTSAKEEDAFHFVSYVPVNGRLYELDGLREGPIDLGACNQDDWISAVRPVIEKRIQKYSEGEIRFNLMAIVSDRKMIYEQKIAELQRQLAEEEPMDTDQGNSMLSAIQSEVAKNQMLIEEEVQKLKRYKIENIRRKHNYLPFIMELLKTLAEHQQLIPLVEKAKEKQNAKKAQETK
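Material: human UCH37 enzyme supplied as purified proteasome complex. Measure: % inhibition of Ub-AMC cleavage fluorescence. Medium: pH 7.4 Tris-HCl (50 mM) with ovalbumin, ATP-MgCl2, DTT. Times: 30 min preincubation with enzyme, 25 min cleavage at room temperature. Detection: AMC fluorescence intensity at 355/460 nm.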
CRFBP-R2 block = antagonists of CRF-binding protein/CRF-R2 receptor complex; 350,000 tested, 0.59% active; AID 588475; inhibition, % at 11.8 µM; HEK293 CRF-R2/CRF-BP, CRF-induced calcium fluorescence;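 active = inhibition of the ligand-induced calcium signal above about 50% at the single tested concentration, limit read from the data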
Cardio protect = protects H9c2 cardiomyocytes from peroxide injury | H2O2 injury protection, ATPLite, 2 h | protection from H2O2 cell death, % at 20 µM | 360,000 tested, 0.63% active | AID 588492;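 active = compounds giving at least 50% protection of heart cells from peroxide-induced death in the single-dose screen, raw or plate-pattern-corrected value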
MIN6 prolif = induces beta-cell replication in MIN6 cells. 330,000 tested, 0.29% active. proliferation, % at 10 µM. MIN6 cells proliferation, ATPlite luminescence, 48 h; cells starved in 0.2% serum; 100% = growth in 10% serum. AID 2380;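 active = compounds whose signal lies at least 3.5 SD above the mean of all wells on their plate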
CRFBP-R2 agonist = CRF-BP/CRF-R2 complex agonism; activation, % at 13.2 µM; HEK293 CRF-R2/CRF-BP, calcium dye fluorescence (FLIPR); percent of saturating CRF peptide response; 350,000 tested, 0.46% active;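 active = activation of at least 50%, plus an integration ratio under a set limit after plate pattern correction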
hiPSC survival = enhancers of human iPSC single-cell survival. survival enhancement, % at 20 µM. 360,000 tested, 0.044% active. AID 602274. hiPSC single-cell survival, ATPlite luminescence; 100% = ROCK inhibitor wells, 0% = DMSO; in the data active = survival enhancement above about 18%;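 note: cells exposed to compounds for 16 hours before the ATP read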
Large screens that a line does not name were inactive.

O=c1c2ccccc2c(C=Nc2ccc(S(=O)(=O)N3CCCCC3)cc2)c(O)n1-c1ccc(Cl)cn1	none
CCOc1ccccc1NC(=O)C1CCC(=O)N1S(=O)(=O)c1ccc(C)cc1 (stereo unspecified)	CRFBP-R2 block 82.2
C/C=C/C(=O)Nc1cccc(C2=NOC3(C2)C[C@@H](C(N)=O)N(C(=O)c2cc([N+](=O)[O-])cc([N+](=O)[O-])c2C)C3)c1 (stereo partly specified)	CRFBP-R2 agonist 232.2
CCOc1cc(C=Nn2c(C)nc3sc(C)c(C)c3c2=O)ccc1O	none (no result: CRFBP-R2 block, Cardio protect, MIN6 prolif, CRFBP-R2 agonist, hiPSC survival)
COC(=O)C[C@@H]1C[C@@H]2c3cc(NS(=O)(=O)c4ccccc4)ccc3O[C@@H]2[C@@H](CO)O1	none (no result: UCH37 DUB inh, MIN6 prolif)
CCOC(=O)c1c2c3c(cccc3[nH]c1=O)C(=O)c1ccccc1-2	none
CCCN(CCC)Cc1c(C(=O)NN=Cc2ccsc2)nnn1-c1nonc1N	none (no result: CRFBP-R2 block, Cardio protect, MIN6 prolif, CRFBP-R2 agonist, hiPSC survival)
CCOC(=O)c1c2c3c(c(Cl)ccc3[nH]c1=O)C(=O)c1ccccc1-2	Cardio protect 60.2
C=CCc1c(C)nc(C)nc1NN=Cc1ccc([N+](=O)[O-])cc1	none (no result: CRFBP-R2 block, Cardio protect, MIN6 prolif, CRFBP-R2 agonist, hiPSC survival)
O=c1[nH]c(N2CCOCC2)cc2ccccc12	Cardio protect 56.4
CC(=NNC(=O)c1ccco1)c1ccc(C(=O)O)s1	none (no result: CRFBP-R2 block, Cardio protect, MIN6 prolif, CRFBP-R2 agonist, hiPSC survival)
CC1=NOC(=O)/C1=C\c1ccc(-c2cccc(Cl)c2)o1	CRFBP-R2 agonist 63.6
CCCCCC(=O)N1CC2(CC(c3cccc(NC(=O)CC)c3)=NO2)C[C@H]1C(N)=O (stereo partly specified)	CRFBP-R2 block 79.0
CCOC(=O)C1=C(CNCc2ccc(F)cc2)NC(=O)NC1c1cccc([N+](=O)[O-])c1 (stereo unspecified)	none
COc1cc(-c2cc(C(=O)OCC(=O)NC3CC3)c3ccccc3n2)cc(OC)c1OC	Cardio protect 63.9
CSCC[C@H](NC(=O)OC(C)(C)C)C(=O)N/N=C/c1cccc2cccnc12	Cardio protect 52 (no result: UCH37 DUB inh)
COC(=O)/C=C1\S/C(=N/NC(=O)c2ccc(OC)cc2)NC1=O	none
Oc1ccc2ccccc2c1CN1CCCCC1	CRFBP-R2 agonist 109.3 (no result: MIN6 prolif)
CC(C)c1cc(N2CCN(C(=O)c3ccco3)CC2)n2c(nc3ccccc32)c1C#N	Cardio protect 52
c1ccc2c(CN3CCCCC3)csc2c1	CRFBP-R2 agonist 96.3
CCOc1ccc(CNC(=O)CCC(=O)N2Cc3cccc(OC)c3Oc3ncccc32)cc1	CRFBP-R2 block 52.1
Cc1ccc(C)c(CSc2nnc(-c3cccs3)n2Cc2ccco2)c1	CRFBP-R2 block 50.0
COC(=O)/C=C1/S/C(=N/NC(=O)c2ccc(OC)cc2)NC1=O	UCH37 DUB inh 25
COc1ccc(-n2c(SCC(=O)N3CCOCC3)nc(O)cc2=O)cc1	none
COc1ccc(Nc2nc(-c3cccs3)nc3ccccc23)cc1S(=O)(=O)N1CCOCC1	Cardio protect 67.3
Cc1ccc(S(=O)(=O)N2CCCCCC2)cc1[N+](=O)[O-]	CRFBP-R2 block 58
C=CCN1C(=O)/C(=C/c2ccc(O)cc2)S/C1=N/c1nccs1	CRFBP-R2 agonist 65 (no result: UCH37 DUB inh)
CC(=O)c1cccc(Nc2nc3ccccc3n3cnnc23)c1	CRFBP-R2 block 115.7, Cardio protect 67.0
NC(=O)c1ccsc1NC(=O)c1ccc([N+](=O)[O-])o1	Cardio protect 78
COC(=O)c1ccccc1Sc1c(C=NOCc2ccc(Cl)cc2)c(C(F)(F)F)nn1C	none (no result: CRFBP-R2 block, Cardio protect, MIN6 prolif, CRFBP-R2 agonist, hiPSC survival)
CCN(CC)C(=O)CSc1ncnc2c1nnn2-c1ccc(OC)cc1	CRFBP-R2 block 83.9
CC(=O)c1cccc(-c2cnc3c(NC=O)cc(-c4ccc(F)cc4)cn23)c1	Cardio protect 60.9 (no result: UCH37 DUB inh, CRFBP-R2 block, MIN6 prolif, CRFBP-R2 agonist)
Cc1c(C(=O)OCC(=O)Nc2ccc(C(N)=O)cc2)cccc1[N+](=O)[O-]	hiPSC survival 22
COc1ccc(C=NNC(=O)c2cc(-c3ccc4c(c3)OCO4)n[nH]2)cc1OC	none (no result: CRFBP-R2 block, Cardio protect, MIN6 prolif, CRFBP-R2 agonist, hiPSC survival)
Oc1c(Cl)cc(Cl)cc1C=Nc1ccc(Br)cc1	none
CCCOc1cccc(C(=O)NN=Cc2ccoc2)c1	none (no result: CRFBP-R2 block, Cardio protect, MIN6 prolif, CRFBP-R2 agonist, hiPSC survival)
COc1cc(C=O)ccc1OCCOCCOc1ccc(Cl)cc1	none
CCOC(=O)C1=C(C)N=c2sc(=Cc3cccc(OCC(=O)O)c3)c(=O)n2C1c1ccccc1 (stereo unspecified)	none (no result: CRFBP-R2 block, Cardio protect, MIN6 prolif, CRFBP-R2 agonist, hiPSC survival)
Nc1c2ccccc2nc2ccccc12	none
COc1cccc(/C=N/Nc2nc3ccccc3n3cnnc23)c1	Cardio protect 56.6 (no result: UCH37 DUB inh)
CC(=O)Nc1c2c3c(cccc3n(C)c1=O)C(=O)c1ccccc1-2	none
COc1ccc(C=NNc2nnc(-c3ncc[nH]3)c3ccccc23)cc1	none (no result: CRFBP-R2 block, Cardio protect, MIN6 prolif, CRFBP-R2 agonist, hiPSC survival)
Cn1c(NCc2ccco2)nc2c1c(=O)n(Cc1ccc(Br)cc1)c(=O)n2C	none
COC(=O)/C=C1/S/C(=N/NC(=O)c2ccc(Cl)cc2Cl)NC1=O	CRFBP-R2 block 51
COc1ccc(-n2c(SCC(=O)N3CCOCC3)nc(O)c(Cc3ccccc3)c2=O)cc1	UCH37 DUB inh 30.0
CCOC(=O)N1CCc2c(sc(NC(=O)CN3CCN(C)CC3)c2C(=O)Nc2ccccc2)C1	none
CC(C)N1CCc2c(sc(NC(=O)c3ccc4ccccc4c3)c2C(N)=O)C1	CRFBP-R2 agonist 124
N#C/C(=C/c1ccc(O)c(O)c1)C(=O)NCc1ccc(Cl)cc1	Cardio protect 65.1
CC(=NNC(=O)c1c[nH]c2ccccc12)c1ccco1	none (no result: CRFBP-R2 block, Cardio protect, MIN6 prolif, CRFBP-R2 agonist, hiPSC survival)
COC(=O)c1c(NC(=O)c2ccco2)sc2c1CCN(C(C)C)C2	CRFBP-R2 agonist 52
CC(C)(C)C(=O)Nc1sc2c(c1C#N)CCN(Cc1ccccc1)C2	CRFBP-R2 agonist 162.5
O=c1c(N2CCOCC2)coc2ccccc12	none
NC(=O)CSc1nnc(-c2cccs2)n1Cc1ccco1	none
CC(C)Cn1c(N)c(C(=O)NCC2CCCO2)c2nc3ccccc3nc21 (stereo unspecified)	none
COc1ccc(Nc2nnc(-c3ccc(O)cc3)c3ccccc23)cc1C(N)=O	Cardio protect 56.9
Cc1ccc(-c2cc(C(=O)NCc3ccccn3)c3ccccc3n2)cc1C	CRFBP-R2 block 110.9
C/C(=N\NC(=S)Nc1ccc(C)cc1)c1cccc(N)c1	CRFBP-R2 agonist 179.3 (no result: UCH37 DUB inh)
CCCCCCn1cnc2c(c1=O)c1nc3ccccc3nc1n2N=Cc1ccco1	none (no result: CRFBP-R2 block, Cardio protect, MIN6 prolif, CRFBP-R2 agonist, hiPSC survival)
CCCCCCn1cnc2c(c1=O)c1nc3ccccc3nc1n2/N=C/c1ccco1	Cardio protect 55 (no result: UCH37 DUB inh, MIN6 prolif)
CCOc1ccc(Cl)cc1S(=O)(=O)n1nnc2ccccc21	CRFBP-R2 block 107.4
C/C(=N/NC(=O)c1ccncc1)c1cc2ccc(O)cc2oc1=O	CRFBP-R2 agonist 190.8 (no result: UCH37 DUB inh)
CNc1ccccc(C(=O)/C=C/c2ccccc2OC)c1=O	Cardio protect 51.2
O=S(=O)([N-]c1nc2ccccc2nc1-[n+]1ccc(-c2ccncc2)cc1)c1ccccc1	CRFBP-R2 agonist 224
CCOC(=O)c1c2c3c(cccc3n(C)c1=O)C(=O)c1ccccc1-2	Cardio protect 75.0 (no result: UCH37 DUB inh)
Cc1ccc(C=NNC(=O)Cn2nc(C)c(Br)c2C)o1	none (no result: CRFBP-R2 block, Cardio protect, MIN6 prolif, CRFBP-R2 agonist, hiPSC survival)
CN(C)C=Nc1cc(=O)n(C)c(=O)n1CC1CC1	none (no result: CRFBP-R2 block, Cardio protect, MIN6 prolif, CRFBP-R2 agonist, hiPSC survival)
